Results as given in PMC10448692 (ACS Omega, 2023).

Tests used:
DNA (PDB ID: 1BNA) = details: reported docking; cited from earlier work
[1] = Lipophilicity by shake flask, n-octanol/water partition; type: physicochemical; details: room temperature
In short: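 Shake-flask method. Each compound was added separately to n-octanol and to double-distilled water and shaken 24 h at room temperature to saturate each phase. Undissolved solid was removed by centrifugation or filtration, and the saturated solution was evaporated to dryness. Residue weight gave solubility, from which logS and logP were computed.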

| Structure (SMILES) | docking energy with DNA (DNA (PDB ID: 1BNA)) [kcal/mol] | experimental logP [1] | experimental logP ([1]; listed as Gly) |
| --- | --- | --- | --- |
| O=C(O)CNC1CCCCC1 [CHgly, cyclohexyl glycine] | -5.71 |  |  |
| NCC(=O)O [gly, Glycine] |  | −2.7 | –2.76 |
